Measured values as given in ChEMBL document CHEMBL3739352, “Anticonvulsant activity, crystal structures, and preliminary safety evaluation of N-trans-cinnamoyl derivatives of selected (un)modified aminoalkanols” (Eur J Med Chem, 2016).
Activity calls are given as the source filed them. The calls are words filed in the database; no cut-off is given here.

Tests used:
[1] = test system: Salmonella typhimurium; test: Mutagenicity in Salmonella typhimurium TA98 assessed as number of revertants at 10 ug/plate by Ames test (reference value: 23 +/- 3); format: toxicity, organism-based; settings: salmonella enterica subsp. enterica serovar typhimurium
[2] = test system: Mus musculus; test: Anticonvulsant activity in ip dosed albino Carworth Farms No.1 mouse assessed as protection against 6-Hz electroshock-induced seizures after 0.25 hrs; format: functional; settings: Carworth Farms No.1, ip
How it was run: (§1)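 Quantitative i.p. evaluation in Carworth Farms No.1 albino mice, with graded doses in 0.5% methylcellulose. MES, scPTZ or 6-Hz (32 mA) seizure tests were run at 0.25 h.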

[3] = test system: Mus musculus; test: Anticonvulsant activity in ip dosed albino Carworth Farms No.1 mouse assessed as protection against subcutaneous dosed pentetrazol-induced seizures after 0.25 hrs; format: functional; settings: Carworth Farms No.1, 0.25 h; how it was run: as §1
[4] = test system: Rattus norvegicus; test: Anticonvulsant activity in po dosed Sprague-Dawley rat assessed as protection against subcutaneous dosed pentetrazol-induced seizures after 0.5 hrs; format: functional
How it was run: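 Sprague-Dawley rats received graded oral doses suspended or dissolved in 0.5% methylcellulose. Challenge was maximal electroshock or subcutaneous pentetrazol at the stated time after dosing.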

[5] = Lipophilicity of the compound using 85% methanol in water at 1 mg/ml by RT-TLC analysis; format: physicochemical; settings: buffer
How it was run: (§2)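 Reversed-phase TLC with a methanol–water mobile phase at the stated methanol content (v/v). Compounds were spotted from 1 mg/mL methanol solutions after 1 h chamber saturation and located under UV light. Rf was measured and RM = log(1/Rf − 1) calculated.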

[6] = Lipophilicity of the compound at 1 mg/ml by RT-TLC analysis relative to 0% methanol; format: physicochemical; settings: methanol/water
How it was run: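 Reversed-phase TLC used methanol–water mobile phases of 95–65% methanol. Compounds were applied from 1 mg/mL methanol solutions after 1 h chamber saturation, with UV detection. RM = log(1/Rf − 1) was calculated at each methanol level and extrapolated linearly (RM = RM0 + bC) to 0% methanol to give RM0.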

[7] = test system: Mus musculus; test: Anticonvulsant activity in albino Carworth Farms No.1 mouse assessed as protection against subcutaneous dosed pentetrazol-induced seizures at 100 mg/kg, ip after 0.5 hrs; format: functional, organism-based
How it was run: (§3)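 Mouse i.p. screen in Carworth Farms No.1 albino mice at 30, 100 or 300 mg/kg in 0.5% methylcellulose. Testing was at 0.5 and 4 h after injection, by maximal electroshock or by subcutaneous pentetrazol challenge. Scoring was number protected / number used.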

[8] = test system: Mus musculus; test: Neurotoxicity in albino Carworth Farms No.1 mouse at 30 mg/kg, ip after 4 hrs by rotarod test; format: toxicity, organism-based; settings: in vivo
How it was run: (§4)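 Mice (albino Carworth Farms No.1) were dosed i.p. at 30, 100 or 300 mg/kg in 0.5% methylcellulose. They were tested 0.5 and 4 h later on a 1-inch knurled rod rotating at 6 rpm. Neurotoxicity was scored if a mouse could not stay on the rod for at least 1 min in each of three trials. Results are given as animals toxic/animals tested, with deaths noted.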

[9] = test system: Mus musculus; test: Neurotoxicity in albino Carworth Farms No.1 mouse at 300 mg/kg, ip after 4 hrs by rotarod test; format: toxicity, organism-based; settings: in vivo; how it was run: as §4
[10] = test system: Mus musculus; test: Anticonvulsant activity in albino Carworth Farms No.1 mouse assessed as protection against 6-Hz electroshock-induced seizures at 100 mg/kg, ip after 0.5 hrs; format: functional, organism-based
How it was run: (§5)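 Carworth Farms No.1 albino mice were dosed i.p. at 100 mg/kg (0.5% methylcellulose solution or suspension). 6-Hz seizures were induced at 32 mA at 0.25, 0.5, 1.0, 2.0 and 4 h after injection. Results are given as animals protected / animals tested.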

[11] = test system: Mus musculus; test: Anticonvulsant activity in albino Carworth Farms No.1 mouse assessed as protection against 6-Hz electroshock-induced seizures at 100 mg/kg, ip after 0.25 hrs; format: functional, organism-based; how it was run: as §5
[12] = Lipophilicity of the compound using 65% methanol in water at 1 mg/ml by RT-TLC analysis; format: physicochemical; settings: buffer; how it was run: as §2
[13] = test system: Mus musculus; test: Neurotoxicity in albino Carworth Farms No.1 mouse at 100 mg/kg, ip after 0.5 hrs by rotarod test; format: toxicity, organism-based; settings: in vivo; how it was run: as §4
[14] = test system: Mus musculus; test: Anticonvulsant activity in albino Carworth Farms No.1 mouse assessed as protection against 6-Hz electroshock-induced seizures at 100 mg/kg, ip after 2 hrs; format: functional, organism-based; how it was run: as §5
[15] = test system: Mus musculus; test: Anticonvulsant activity in albino Carworth Farms No.1 mouse assessed as protection against maximal electroshock-induced seizures at 100 mg/kg, ip after 4 hrs; format: functional, organism-based; how it was run: as §3
[16] = test system: Mus musculus; test: Anticonvulsant activity in albino Carworth Farms No.1 mouse assessed as protection against 6-Hz electroshock-induced seizures at 100 mg/kg, ip after 1 hr; format: functional, organism-based; how it was run: as §5
[17] = Lipophilicity of the compound using 90% methanol in water at 1 mg/ml by RT-TLC analysis; format: physicochemical; settings: buffer; how it was run: as §2
[18] = Lipophilicity of the compound using 95% methanol in water at 1 mg/ml by RT-TLC analysis; format: physicochemical; settings: buffer; how it was run: as §2
[19] = test system: Mus musculus; test: Anticonvulsant activity in albino Carworth Farms No.1 mouse assessed as protection against 6-Hz electroshock-induced seizures at 100 mg/kg, ip after 4 hrs; format: functional, organism-based; how it was run: as §5
[20] = Lipophilicity of the compound using 75% methanol in water at 1 mg/ml by RT-TLC analysis; format: physicochemical; settings: buffer; how it was run: as §2
[21] = test system: Mus musculus; test: Anticonvulsant activity in albino Carworth Farms No.1 mouse assessed as protection against subcutaneous dosed pentetrazol-induced seizures at 100 mg/kg, ip after 4 hrs; format: functional, organism-based; how it was run: as §3
[22] = test system: Mus musculus; test: Anticonvulsant activity in albino Carworth Farms No.1 mouse assessed as protection against maximal electroshock-induced seizures at 100 mg/kg, ip after 0.5 hrs; format: functional, organism-based; how it was run: as §3
[23] = test system: Mus musculus; test: Neurotoxicity in albino Carworth Farms No.1 mouse at 100 mg/kg, ip after 4 hrs by rotarod test; format: toxicity, organism-based; settings: in vivo; how it was run: as §4
[24] = in vitro; settings: human, HepG2 cells
[25] = in vitro; settings: human, HepG2 cells; remark: listed apart in the source
[26] = Hepatotoxicity against human HepG2 cells assessed as cell viability at 25 uM after 24 hrs by MTT assay relative to control; format: toxicity, cell-based; settings: read-out: Activity
How it was run: (§6)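 HepG2 cells (EMEM, 10% FBS, 37 °C, 5% CO₂) were seeded at 1 × 10⁴ per well and cultured overnight. They were then exposed to increasing compound concentrations for 24 h. MTT reagent was added for 3 h and formazan crystals dissolved before reading. Data are mean ± SD of at least three independent experiments, relative to untreated control.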

[27] = Hepatotoxicity against human HepG2 cells assessed as cell viability at 50 uM after 24 hrs by MTT assay relative to control
[28] = Hepatotoxicity against human HepG2 cells assessed as cell viability at 100 uM after 24 hrs by MTT assay relative to control
[29] = in vitro; settings: human, HepG2 cells; remark: listed apart in the source
[30] = in vitro; settings: human, HepG2 cells; remark: listed apart in the source
[31] = Hepatotoxicity against human HepG2 cells assessed as cell viability at 10 uM after 24 hrs by MTT assay relative to control; format: toxicity, cell-based; settings: read-out: Activity; how it was run: as §6

In the case of Nc1ccc([N+](=O)[O-])cc1N, the Activity [1] is reported as 647.

CCCC(CCC)C(=O)O [VALPROIC ACID] showed an ED50 [2] of 126 mg/kg, an ED50 [3] of 220 mg/kg and an ED50 [4] of 646 mg/kg.

For CC(NC(=O)/C=C/c1ccccc1)C(=O)NCN1CCCCC1 (racemic), the Rm [5] was -0.02, the Rm [6] was 1.758 and the Activity [7] was “inactive”. The Activity [8] was “Non-toxic”, the Activity [9] was “Non-toxic” and the Activity [10] was “inactive”. The Activity [11] was “inactive”, the Rm [12] was 0.5 and the Activity [13] was “Non-toxic”. The Activity [14] was “inactive”, the Activity [15] was “inactive” and the Activity [16] was “inactive”. For the same molecule, the Rm [17] was -0.27, the Rm [18] was -0.39 and the Activity [19] was “inactive”. For the same molecule, the Rm [20] was 0.1, the Activity [21] was “inactive” and the Activity [22] was “inactive”. For the same molecule, the Activity [23] was “Non-toxic”.

In the case of NC(=O)N1c2ccccc2C=Cc2ccccc21 [CARBAMAZEPINE], the ED50 [3] is reported as > 50 mg/kg and the ED50 [4] is reported as > 250 mg/kg.

Work on COc1cccc2c1C(=O)c1c(O)c3c(c(O)c1C2=O)C[C@@](O)(C(=O)CO)C[C@@H]3O[C@H]1C[C@H](N)[C@H](O)[C@H](C)O1 [DOXORUBICIN] yielded a viability at 24 h, 100 µM [24] of 48%, a viability at 24 h, 10 µM [25] of 91% and a viability at 24 h, 25 µM [26] of 65.3%. The viability at 24 h, 50 µM [27] was 51.6%, the viability at 24 h, 100 µM [28] was 44.9% and the viability at 24 h, 50 µM [29] was 75%. For the same molecule, the viability at 24 h, 25 µM [30] was 83% and the viability at 24 h, 10 µM [31] was 77.4%.
